# TAAR1 antagonist = human TAAR1 antagonists, primary screen, Fluo-8 calcium fluorescence, CHO RD-HGA16 cells | AID 624466, 2012 | inhibition, % at 3 µM | antagonist | actives 1.5% (n = 360,000);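 active = inhibition above a per-plate cutoff, the mean inhibition of test compounds on that plate plus 3 SD, cut at about 49% in these data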;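 note: 0% = DMSO plus EC80 beta-PEA response and 100% = DMSO alone without agonist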
# Target sequence (Q96RJ0 whole entry, looked up): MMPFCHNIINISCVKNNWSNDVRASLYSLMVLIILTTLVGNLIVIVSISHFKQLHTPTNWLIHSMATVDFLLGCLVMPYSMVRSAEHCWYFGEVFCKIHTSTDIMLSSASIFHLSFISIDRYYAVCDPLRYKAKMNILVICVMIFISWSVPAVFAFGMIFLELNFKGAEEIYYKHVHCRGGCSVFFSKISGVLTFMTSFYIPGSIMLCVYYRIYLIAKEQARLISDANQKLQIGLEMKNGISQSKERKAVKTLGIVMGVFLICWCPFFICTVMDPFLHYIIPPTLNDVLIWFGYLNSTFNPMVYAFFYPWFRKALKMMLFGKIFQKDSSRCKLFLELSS
#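 Test system: CHO RD-HGA16 cells bearing hTAAR1 | Reagent: β-PEA, EC80 | Compound dosing: 3 µM, single point | Schedule: Dye loading 75 min at 37 °C, then 30 min room temperature | Signal: Calcium fluorescence with Fluo-8 | Evaluation: Percent inhibition of PEA-evoked calcium signal, max/basal emission ratio | Control set: DMSO-only wells and EC80 β-PEA-stimulated wells | Repeats: Singlicate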
# TAAR1 ag = human TAAR1 agonists, primary screen, Fluo-8 calcium fluorescence, CHO RD-HGA16 cells | actives 0.99% (n = 360,000) | activation, % at 3 µM | AID 624467, 2012 | vehicle wells 0%, saturating PEA agonist 100%;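 active = activation above the mean activation of all test compounds in the run plus 3 SD, cut at about 38% in these data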
#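 System: CHO-derived RD-HGA16 cells with stable Gα16 and human TAAR1 / Times: 17-24 h plating, Fluo-8 75 min 37 °C, 30 min RT / Technique: calcium-sensitive Fluo-8 signal, excitation 470-495, emission 515-575 nm / Measure: % activation relative to PEA EC100 response / Benchmarks: DMSO and PEA EC100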
# DAGLB inh = DAGLB lipase inhibitors, primary screen, biochemical, fluorescence, HTS. HEK293T DAGLB membrane lysate, EnzChek fluorogenic substrate. Diacylglycerol lipase-beta (Homo sapiens), Q8NCG7. inhibition, % at 5.17 µM. AID 504411, 2011. actives 0.059% (n = 340,000); in the data active = inhibition above about 34%;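 note: 0% = enzyme with vehicle and 100% = wells lacking enzyme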
# GPR7 antag = GPR7 receptor antagonists, primary screen, cell-based, fluorescence, single concentration. Neuropeptides B/W receptor type 1 (Homo sapiens), P48145. GPR7-expressing cells, fluorescence antagonist assay. inhibition, % at 4.4 µM. actives 1.1% (n = 290,000). AID 1861, 2009; in the data active = inhibition above about 16%, passing the limit was not always enough;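 note: cells stimulated with the agonist NPW; 0% = agonist with vehicle and 100% = vehicle without agonist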
# MPTP inh = mitochondrial permeability transition pore inhibitors, primary screen, biochemical, isolated mouse mitochondria, absorbance. Ca2+ swelling absorbance, 30 min. inhibition, % at 10 µM. actives 1.4% (n = 360,000). AID 602449, 2012;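 active = inhibition of 50% or more, scaled per plate between neutral and stimulator controls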;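 note: 0% = DMSO wells given calcium and 100% = 1 mM EGTA wells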
# GPR7 antag conf = GPR7 receptor antagonists, confirmation, cell-based, fluorescence, single concentration; shares compounds with GPR7 antag; GPR7-expressing cells, calcium fluorescence antagonist mode; inhibition, % at 4.4 µM; actives 52% (n = 2,400); in the data active = inhibition above about 24%;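 note: stimulated with the GPR7 agonist NPW; 0% = agonist plus vehicle and 100% = vehicle alone without agonist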
# MCHR1 antagonist = MCHR1 antagonists in cells, counter-screen for GPR7 antagonist project, cell-based, fluorescence, human | shares compounds with GPR7 antag | MCHR1-expressing cells, fluorescence antagonist assay | inhibition, % at 4.4 µM | actives 62% (n = 2,400) | AID 2148, 2009; in the data active = inhibition above about 22%;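 note: 0% = vehicle with agonist and 100% = vehicle without agonist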
# An asterisk follows results filed as active; . = no result given. Compounds with a hit are over-represented: about 4% of the library has one in this group of screens.
SMILES,TAAR1 antagonist,TAAR1 ag,DAGLB inh,GPR7 antag,MPTP inh,GPR7 antag conf,MCHR1 antagonist
O=C(Nc1ncccc1O)c1ccc(Oc2ccccc2)cc1,3,12,-7,35*,-1,9,16
O=C(c1cc[n+]([O-])cc1)N1CCc2c([nH]c3ccccc23)C1c1ccccc1Cl (centres undefined),6,17,.,31*,-1,12,7
CCCCCCCCN1C(=O)[C@@H](CC(=O)NCCCN2CCCC2=O)C[C@@]2(C(=O)OC)C1=C[C@H](C1CCCC1)O[C@@H]2C,-46,3,.,.,.,.,.
CCCCC(O)(CCCC)C(=O)NN(C(=O)OCC)c1ccccc1,-30,2,0,32*,-1,35*,27*
COc1ccc(CNCCC(c2ccc(F)cc2)c2ccc(OC(C)C)cc2)cc1OC (centres undefined),-21,13,-1,32*,3,43*,77*
CCc1nc2ccc(C(=O)N(C)CCCN(C)C)cn2c1N(C)Cc1cc2ccccc2s1,-21,4,.,.,0,.,.
S=C(NCC1CCCO1)N1CCN(c2nc(-c3ccc(Cl)cc3)cs2)CC1 (centres undefined),28,0,-7,21*,4,58*,72*
COc1ccc(-c2noc(CN3CCCCC3c3nccn3C)n2)cc1 (centres undefined),-30,0,2,41*,0,35*,20
Fc1ccccc1COc1ccc(Br)cc1CNCc1cccnc1,32,7,-6,13,7,.,.
CNCc1c(OCc2ccccc2)ccc2ccccc12,-4,4,0,14,12,.,.
O=C(Nc1ccc(S(=O)(=O)N2CCCC2)cc1)c1ccc(CN2CCc3ccccc3C2)cc1,21,9,-2,28*,49,47*,63*
O=C1C(c2ccccc2)=[N+]([O-])c2ccccc21,26,30,1,.,0,.,.
Cc1ccc(C)c(NC(=O)CSc2nc(N)c(NC(=O)c3cccs3)c(=O)[nH]2)c1,-12,1,-1,-12,-1,.,.
Cc1cccc(NC(=O)CSc2nnc(CCC(=O)Nc3ccc(C)c(Cl)c3)n2C)c1,-28,15,-2,-11,0,.,.
COc1ccc(C(=O)c2c(C)c3ccccc3n2CC(O)CNC(C)C)cc1 (centres undefined),-17,13,-2,21*,-5,12,18
COc1ccc(C(=O)CC(C(=O)O)c2ccc3c(c2)OCO3)cc1OC (centres undefined),-6,0,-4,.,-1,.,.
COCCOC(=O)c1[nH]c2c(c1C)C(=O)CC(c1ccco1)C2 (centres undefined),-1,1,3,24*,0,14,36*
O=C(/C=C/c1ccccc1)CC(=O)c1ccccc1,5,0,-14,.,3,.,.
CC(C)NC(=O)N1Cc2cc(C(=O)NC3CCCC3)nc(-c3cccc(-c4cccnc4)c3)c2[C@@H]1CCO,7,3,.,.,-1,.,.
CCCc1cc(C(=O)Nc2ccc(F)c(Cl)c2)no1,14,-1,-7,29*,0,33*,30*
Cc1cccn2c(CNC3CCCc4ccccc43)c(C(=O)N3CCCCC3)nc12 (centres undefined),21,9,-4,34*,1,17,17
Cc1nn(Cc2ccc(C(=O)Nc3ccccc3F)cc2)c(C)c1Cl,-9,2,-1,32*,2,10,31*
Cc1ccc(C)c(C(=O)OCC(=O)NC(=O)NCc2ccccc2)c1,-1,12,-2,.,-1,.,.
C[C@@H]1Cn2cnc(C(=O)N(C)Cc3ccccc3)c2C(=O)N1,-2,3,.,.,.,.,.
Cc1c(Br)cccc1NC(=O)C1(C)CCN1Cc1ccccc1OC(F)F (centres undefined),7,-1,.,.,1,.,.
